# TCR CD3 inh – inhibitors of human TCR-CD3 interaction, primary screen, biochemical, fluorescence, TAMRA-labeled TCR probe | 0.37% of 360,000 active | T-cell receptor (TCR) | inhibition, % at 9.4 µM; in the data active = inhibition above about 19%;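 note: recombinant mutant TCR 2C K166C tagged with TAMRA read by polarization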
# PRMT1 inh – PRMT1 methyltransferase inhibitors, primary screen, biochemical, fluorescence polarization; Protein arginine N-methyltransferase 1 (Homo sapiens), Q99873; recombinant PRMT1, activity-based probe fluorescence polarization; inhibition, % at 2.79 µM; 1.3% of 370,000 active; AID 652257, 2013;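 active = inhibition above about 21% made by adding two undisclosed values, limit read from the data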
# mABHD4 FP – ABHD4 inhibitors, primary screen, biochemical, fluorescence polarization, mouse; (Lyso)-N-acylphosphatidylethanolamine lipase (Mus musculus), Q8VD66; purified mABHD4, FP-Rh probe fluorescence polarization; inhibition, % at 8.92 µM; 0.54% of 370,000 active; AID 720543, 2013;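 active = inhibition exceeding the mean over every tested compound plus 3 SD, cut at about 30% in these data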
#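 Assay system: mouse ABHD4 enzyme, wild type / Also added: fluorescent activity-based probe FP-Rh / Doses: single nominal dose of 8.92 µM, 0.89% DMSO final / Timing: 45 min compound pre-incubation plus 60 min probe step, 25 °C / Signal: FP readout, ex 525 nm / em 598 nm / Control set: S159A mutant/DMSO as 100%, compound-well median as 0%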
# HTRA1 inh – HTRA1 serine protease inhibitors, primary screen, biochemical, fluorescence polarization, HTS; recombinant HTRA1, FP-rhodamine activity-based probe; inhibition, % at 5.96 µM; 0.5% of 340,000 active; in the data active = inhibition above about 36%
# Target sequence (Q92743 whole entry, looked up): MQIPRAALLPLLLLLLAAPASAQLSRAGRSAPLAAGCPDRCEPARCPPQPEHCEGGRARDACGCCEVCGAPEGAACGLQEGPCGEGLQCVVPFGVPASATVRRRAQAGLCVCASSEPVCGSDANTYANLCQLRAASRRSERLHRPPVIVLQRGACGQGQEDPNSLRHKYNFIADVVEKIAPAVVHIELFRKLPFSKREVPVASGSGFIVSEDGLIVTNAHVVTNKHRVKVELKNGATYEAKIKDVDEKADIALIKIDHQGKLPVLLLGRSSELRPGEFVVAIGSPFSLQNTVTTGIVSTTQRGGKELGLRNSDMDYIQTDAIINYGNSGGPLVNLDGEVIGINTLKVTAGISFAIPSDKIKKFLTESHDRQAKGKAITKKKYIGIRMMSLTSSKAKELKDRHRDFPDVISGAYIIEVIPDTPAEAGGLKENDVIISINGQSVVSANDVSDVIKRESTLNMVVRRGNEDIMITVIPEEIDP
# SIAE inh – human SIAE inhibitors, primary screen, biochemical, fluorescence polarization, FP-Rh probe, 1536-well HTS. Sialate O-acetylesterase (Homo sapiens), Q9HAT2. SIAE FP-Rh probe binding. inhibition, % at 9.66 µM. 0.69% of 370,000 active;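 active = inhibition above a cutoff: mean of compounds within the control limits plus 3 SD of those, cut at about 17% in these data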
# HTRA1 inh conf – HTRA1 protease inhibitors, retest, confirmation, biochemical, fluorescence polarization. recombinant HTRA1, FP-rhodamine activity-based probe. AID 540248, 2011. 66% of 1,600 active. shares compounds with HTRA1 inh. inhibition, % at 5.96 µM;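 active = mean inhibition over three repeats above a set limit taken from the earlier primary screen, cut at about 37% in these data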;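 note: inhibitors block probe binding so polarization drops and inhibition rises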
# Numbers stand for hits; – = inactive; · = no result shown. Hits are enriched below; roughly 2.6% of the tested compounds scored in any of these assays.
SMILES,TCR CD3 inh,PRMT1 inh,mABHD4 FP,HTRA1 inh,SIAE inh,HTRA1 inh conf
COc1ccccc1N1C(=O)N(C(C)=O)C2C1Nc1ccccc1N2C (stereo unspecified),–,–,–,49.2,–,–
CCCC(=O)NC(c1ccco1)c1cc([N+](=O)[O-])c2cccnc2c1O (stereo unspecified),–,–,–,50.5,–,65.8
O=S(=O)(O)c1ccc(O)c2cc(Nc3ccccc3)ccc12,43.6,43.0,78.4,66.8,54.7,44.3
Cc1ccc2nc(NNC(=O)c3ccc(S(=O)(=O)N4CCc5ccccc5C4)cc3)sc2c1,–,–,–,49,–,–
CC1(C(=O)NS(=O)(=O)c2ccccc2Cl)CCN1C(=O)c1ccccc1 (stereo unspecified),–,–,–,·,–,·
O=C(CSc1nnc(NC2CCCCC2)s1)Nc1ccc2c(c1)C(=O)c1ccccc1C2=O,–,–,–,–,–,·
CCC(=O)NC(c1ccc(C)cc1)c1ccc2cccnc2c1O (stereo unspecified),–,–,–,64.4,–,75.7
C[C@@H]1CN([C@@H](C)CO)C(=O)CCCn2cc(nn2)CO[C@H]1CN(C)C(=O)CCC(F)(F)F,–,–,–,·,–,·
CCN(CC)c1ccc(N=Cc2ccccc2[N+](=O)[O-])cc1,–,–,46.7,53.4,–,146.2
O=S(=O)(O)c1cccc2c(N=Nc3ccc(O)c4ncccc34)cccc12,·,·,·,71.3,·,74.7
c1ccc(CN2CCCC3CC2c2ccccc23)cc1 (stereo unspecified),–,–,–,·,–,·
CCOC(=O)CNC(=O)c1ccc(C)cc1,–,–,–,–,–,·
Cc1cc(NC(c2ccc(Cl)cc2)c2ccc3cccnc3c2O)no1 (stereo unspecified),–,–,–,48.5,–,50.7
O=C(O)c1ccccc1NC(c1ccccc1)c1ccc2cccnc2c1O (stereo unspecified),–,–,–,49.0,–,67.5
Nc1cccc(Nc2ccccc2)c1,–,–,–,–,–,·
CCOc1cc(/C=C2\C(=O)N(c3nc(-c4ccc(Br)cc4)cs3)N=C2c2ccccc2)ccc1O,·,·,·,39.8,·,46.9
COc1cccc(N=Nc2ccc3cccnc3c2O)c1,–,–,–,76.9,–,76.7
CCCCC(=O)NC(c1ccc(OC)cc1)c1ccc2cccnc2c1O (stereo unspecified),–,–,–,–,–,·
CCC(=O)NC(c1ccc(C)cc1)c1cc([N+](=O)[O-])c2cccnc2c1O (stereo unspecified),–,–,–,37.5,–,71.1
COCCNC(=O)/C(C#N)=C/c1c(N2CCN(C)CC2)nc2c(C)cccn2c1=O,–,–,–,–,–,·
C=CCN1C(=O)c2ccc(C(=O)N(CC(C)C)c3c(N)n(CCCC)c(=O)[nH]c3=O)cc2C1=O,–,–,–,–,–,·
Cc1ccc(N(C)S(=O)(=O)c2cc3c(cc2C)NC(=O)CO3)cc1,–,–,–,–,–,·
COc1ccc(NC(=O)COC(=O)c2cc3c(s2)CCC3)cc1,·,·,·,–,·,·
COCCCNC(=O)C[C@H]1C[C@@]2(C(=O)OC)C(=C[C@H](C(C)(C)C)O[C@@H]2C)N(CCc2ccc(OC)c(OC)c2)C1=O,–,–,–,·,–,·
CC(C)C(=O)NC(c1ccc(Cl)cc1Cl)c1ccc2cccnc2c1O (stereo unspecified),–,–,–,48.7,–,46.8
FC(F)(F)c1cnc(NNC(=S)Nc2ccccc2Cl)c(Cl)c1,–,–,–,42.6,–,–
CCOc1ccc(-n2ccnc(SCC(=O)NCc3cccc(OC)c3)c2=O)cc1,–,–,–,–,–,·
O=S1(=O)C=C(Sc2ccc(Cl)cc2)c2ccccc2C1Cc1ccc(F)cc1 (stereo unspecified),–,–,–,·,–,·
COc1ccc(CC(=O)N(CCC2=CCCCC2)c2c(N)n(Cc3ccccc3)c(=O)[nH]c2=O)cc1OC,–,–,–,–,–,·

# From PubChem
